Compound activity from PubChem BioAssay.
Compounds with a hit are over-represented: about 1.9% of the library has one in this group of screens.
TbMetRS inhib: blocks T. brucei methionyl-tRNA synthetase activity. 360,000 tested, 0.4% active. AID 624268. purified T. brucei MetRS, ATP depletion, Kinase-Glo luminescence. inhibition, % at 11.9 µM;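 active = inhibition above a per-plate cutoff of the control wells' mean inhibition plus 3 SD, cut at about 5.5% in these data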;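 also: 0% = DMSO wells median and 100% = median of wells with control inhibitor compound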
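Material: parasite MetRS enzyme / Replication: singlicate, one well per compound / Signal: luminescence of leftover ATP / Schedule: 2 h aminoacylation at 25 °C after 15 min preincubation / Medium: HEPES-MgCl2-KCl buffer plus DTT, spermine, BSA, pyrophosphatase / Doses: 11.9 µM single point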
PLC-beta3 inh: blocks human PLC-beta3 enzyme activity; Q01970; Purified PLC-beta3, fluorogenic substrate, fluorescence; inhibition, % at 12.2 µM; 370,000 tested, 0.18% active; AID 720704;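 also: 0% = median of compound wells on plate and 100% = full blocker control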
PLCg1 inh: inhibitors of human phospholipase C gamma1 | purified PLC-gamma1, fluorogenic substrate, fluorescence | inhibition, % at 12.2 µM | 370,000 tested, 0.84% active; in the data active = inhibition above about 9.5%
sPLA2-III inh: Blocks human group III sPLA2 activity. QFRET BODIPY PC-A2 liposome hydrolysis, fluorescence. inhibition, % at 12.2 µM. 370,000 tested, 0.56% active. Q9NZ20;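 active = inhibition above mean plus 3 SD of compounds lying within the high and low control bounds, cut at about 19% in these data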;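 also: 0% = median of test compound wells and 100% = no enzyme DMSO wells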
PLCg1 ctr: PLC-gamma1 inhibition, counter-screen for PLC-beta3 hits | purified PLC-gamma1, fluorogenic substrate, fluorescence | shares compounds with PLCg1 inh | 3,300 tested, 3.1% active | AID 743258 | inhibition, % at 12.3 µM; in the data active = inhibition above about 9.5%
PLCbeta3 conf: confirmation of human PLC-beta3 inhibitors | shares compounds with PLCg1 inh | purified PLC-beta3, fluorogenic substrate fluorescence | inhibition, % at 12.3 µM | 3,300 tested, 1% active | AID 743261
* hit, by the source's call; x = no result given. Rule as the data show it, unless noted: active = inhibition above about 11%; inactive = the rest.

SMILES	TbMetRS inhib	PLC-beta3 inh	PLCg1 inh	sPLA2-III inh	PLCg1 ctr	PLCbeta3 conf
O=S1(=O)c2ccc(Br)cc2OC[C@@H](Cc2ccccc2)N1Cc1cn(Cc2ccc(C(F)(F)F)cc2)nn1	x	1	0	-1	x	x
COc1ccc(-c2c[n+](CC(=O)OC3CC(C)CCC3C(C)C)c3n2CCC3)cc1 (stereo not given)	0	-2	7	-8	x	x
O=C(O)Cn1ccnc1[N+](=O)[O-]	0	6	10*	6	5	0
CC1Cc2nc(SCC(=O)NCC3CCCO3)n(-c3ccccc3)c(=O)c2S1 (stereo not given)	0	-2	2	-1	x	x
COC(=O)C1=C(C)N(Cc2ccccc2)C(=S)NC1c1ccc(Br)cc1 (stereo not given)	x	4	9.7*	19	-1	0
O=C(c1ccc([N+](=O)[O-])cc1)N1CCOC12CCN(c1ncc(C(F)(F)F)cc1Cl)CC2	0	9	11*	4	3	1
CCCCOc1ccc(C(=O)Nc2ccc(N3CCN(C)CC3)cc2)cc1	-1	3	1	-3	x	x
COC(=O)[C@@H](CC(C)C)CP(=O)(OC)[C@@H](C)NC(=O)OCc1ccccc1 (stereo not given in full)	x	0	-1	3	x	x
O=C1NC[C@@H](CCCCN2CCN(CC3CCCCC3)C(=O)C2=O)N(Cc2ccccc2)C1=O	0	2	-3	3	x	x
CCCS(=O)(=O)N1CCCC(C(=O)NC2CCCCC2)C1 (stereo not given)	2	5	7	11	x	x
C=CCN1C(=O)[C@H](CC(=O)NCc2ccccc2)[C@@]2(C(=O)OCC)CCCC=C12	x	1	1	-5	x	x
Cc1ccc(OCC(=O)OCc2c(C)noc2C)cc1C	0	0	15*	-1	-3	0
Cc1ccc(-c2cc(C(=O)NN=Cc3ccc(F)cc3)[nH]n2)cc1C	x	0	2	9	x	x
CC(C)=CCN1CCN(Cc2cccc3nonc23)CC1CCO (stereo not given)	0	0	0	1	x	x
C=CCN(Cc1ccc(Cl)s1)C(=O)c1ccc(F)c(S(=O)(=O)N2CCOCC2)c1	0	5	80*	-10	0	-3
CC(C)N(Cc1cn(Cc2ccccc2)nn1)S(=O)(=O)c1ccc(F)cc1Br	x	1	2	0	x	x
c1ccc(CCn2c(SCc3ccccc3)nnc2-c2ccncc2)cc1	-1	2	9.9*	11	-5	-4
Cc1cc(N)n(-c2ncnc3scc(-c4ccc(Cl)cc4)c23)n1	1	0	5	0	x	x
CC1CCCCC1NC(=S)NC(=O)c1ccccc1Cl (stereo not given)	0	-3	11*	12	-4	-4
Cc1ccc(C)c(OCCCNCc2ccccc2)c1	0	1	15*	-1	-5	0
CC1=C(C(=O)N(C)C)CC(CC(=O)NCC2CCCCC2)C(=O)N1CCC1=CCCCC1 (stereo not given)	0	4	11*	0	-3	0
COc1ccc(OC)c(NC(=O)CNC(c2ccccc2)c2ccccc2)c1	-1	3	13*	7	-6	-2
O=c1c(=O)n(O)c2ccccc2n1O	0	-1	13*	0	-6	-2
S=C(Cc1ccc(-c2ccccc2)cc1)N1CCOCC1	-1	-4	9.9*	-2	-7	-3
COc1ccc(Cn2nnnc2C(C(C)C)N(Cc2ccco2)Cc2cccs2)cc1 (stereo not given)	-1	14*	14*	-2	-2	-1
COc1ccc(CN2CCC(CNC(=O)NC3CCC(C)CC3)CC2)cc1 (stereo not given)	x	-2	-1	13	x	x
C=C(C)Cn1c(SCC(=O)NN=Cc2c(O)ccc3ccccc23)nnc1-c1ccc(Br)cc1	x	-9	-5	5	x	x
CCCCCC(=O)NC(=S)Nc1ccc(Cl)cn1	0	1	10*	13	-5	-5
COc1cc(/C=N\Nc2nncn2N)ccc1OC(C)=O	-2	1	14*	2	0	-4
COC(=O)[C@]12C[C@H](CC(=O)NCCc3ccccc3OC)C(=O)N(Cc3cccc4ccccc34)C1=C[C@H](C1CCCC1)O[C@@H]2C	x	4	6	-8	x	x
